system: Aorta; assay: Vasodilating activity in Sprague-Dawley rat aortic rings assessed as reduction in phenylephrine-induced contractions at 1 uM relative to control; assay type: functional; conditions: not given
Procedure, shortened: (§1)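 Thoracic aorta from male SD rats (250-280 g) anesthetized with chloral hydrate, cut into 4 mm rings. Rings held in Krebs-Henseleit at 37 °C gassed with 95% O2/5% CO2, under 2 g resting tension, equilibrated 60 min, and precontracted with 10^-7 M phenylephrine. Cumulative concentrations of 3×10^-9 to 10^-6 M (final) applied. Percent relaxation of the initial contraction taken at 1 µM, and EC50 derived.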

| Structure (SMILES) | Emax at 1 µM [%] |
| --- | --- |
| Cc1nn(-c2ccccc2)c2nc(OCc3ccccc3F)c(-c3nc(N)c(N)c(N)n3)cc12 | 46.7 |
| Cc1nn(-c2ccccc2)c2nc(OCc3ccccc3F)c(-c3nc(N)c(N4CCCCC4)c(N)n3)cc12 | 47.8 |
| Cc1nn(-c2ccccc2)c2nc(OCc3cccc(F)c3)c(-c3nc(N)cc(N)n3)cc12 | 59.9 |
| Cc1nn(-c2ccccc2)c2nc(OCc3ccccc3F)c(-c3nc(N)c(N4CCOCC4)c(N)n3)cc12 | 28.7 |
| Cc1nn(-c2ccccc2)c2nc(OCc3ccc(C(F)(F)F)cc3)c(-c3nc(N)cc(N)n3)cc12 | 43.4 |
| Cc1nn(-c2ccccc2)c2nc(OCc3ccccc3F)c(-c3nc(N)c4c(n3)[nH]c(=O)n4C)cc12 | 32.9 |
| CCCCOC(=O)Nc1c(N)nc(-c2cc3c(C)nn(-c4ccccc4)c3nc2OCc2ccccc2F)nc1N | 15.8 |

system: not listed separately; assay: Antiproliferative activity against HLF1 cells assessed as reduction in TGFbeta-induced cell proliferation measured after 48 hrs by CCK8 assay; assay type: functional, cell-based; conditions: Homo sapiens, HLF1, 48 h
Procedure, shortened: (§2)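 HPASMCs grown in high-glucose D-MEM with 20% FBS and HLF1 in D-MEM/F-12 (1:1) with 10% FBS. Cells stimulated with TGF-β (10 ng/mL) at 37 °C, 5% CO2, then exposed to a concentration range for 48 h. CCK-8 added for 4 h and absorbance read at 490 nm. IC50 derived from the curves.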

| Structure (SMILES) | IC50 [µM] |
| --- | --- |
| Cc1ccc(COc2nc3c(cc2-c2nc(N)cc(N)n2)c(C)nn3-c2ccccc2)cc1 | > 100 |
| Cc1nn(-c2ccccc2)c2nc(OCc3ccccc3F)c(-c3nc(N)c(N)c(N)n3)cc12 | 37.2 |
| Cc1nn(-c2ccccc2)c2nc(OCc3ccccc3F)c(-c3nc(N)c(N4CCCCC4)c(N)n3)cc12 | > 100 |
| Cc1nn(-c2ccccc2)c2nc(OCc3cccc(F)c3)c(-c3nc(N)cc(N)n3)cc12 | 67.7 |
| Cc1nn(-c2ccccc2)c2nc(OCc3ccccc3F)c(-c3nc(N)c(N4CCOCC4)c(N)n3)cc12 | > 100 |
| Cc1nn(-c2ccccc2)c2nc(OCc3ccc(F)cc3)c(-c3nc(N)cc(N)n3)cc12 | 55.3 |
| Cc1nn(-c2ccccc2)c2nc(OCc3ccc(C(F)(F)F)cc3)c(-c3nc(N)cc(N)n3)cc12 | 31 |
| Cc1nn(-c2ccccc2)c2nc(OCc3ccccc3F)c(-c3nc(N)c4c(n3)[nH]c(=O)n4C)cc12 | > 100 |
| Cc1nn(-c2ccccc2)c2nc(O)c(-c3nc(N)cc(N)n3)cc12 | > 100 |
| CCCCOC(=O)Nc1c(N)nc(-c2cc3c(C)nn(-c4ccccc4)c3nc2OCc2ccccc2F)nc1N | 52.8 |
| Cc1nn(-c2ccccc2)c2c1cc(-c1nc(N)c(N3CCOCC3)c(N)n1)c(=O)n2Cc1ccccc1F | > 100 |

system: Aorta; assay: Vasodilating activity in Sprague-Dawley rat aortic rings assessed as reduction in phenylephrine-induced contractions; assay type: functional, tissue-based; conditions: not given; procedure, shortened: as §1

| Structure (SMILES) | EC50 [µM] |
| --- | --- |
| Cc1nn(-c2ccccc2)c2nc(OCc3ccccc3F)c(-c3nc(N)c(N)c(N)n3)cc12 | 0.96 |
| Cc1nn(-c2ccccc2)c2nc(OCc3ccccc3F)c(-c3nc(N)c(N4CCCCC4)c(N)n3)cc12 | 0.79 |
| Cc1nn(-c2ccccc2)c2nc(OCc3cccc(F)c3)c(-c3nc(N)cc(N)n3)cc12 | 0.36 |
| Cc1nn(-c2ccccc2)c2nc(OCc3ccccc3F)c(-c3nc(N)c(N4CCOCC4)c(N)n3)cc12 | 8.2 |
| Cc1nn(-c2ccccc2)c2nc(OCc3ccc(C(F)(F)F)cc3)c(-c3nc(N)cc(N)n3)cc12 | 1.6 |
| Cc1nn(-c2ccccc2)c2nc(OCc3ccccc3F)c(-c3nc(N)c4c(n3)[nH]c(=O)n4C)cc12 | 4.9 |
| CCCCOC(=O)Nc1c(N)nc(-c2cc3c(C)nn(-c4ccccc4)c3nc2OCc2ccccc2F)nc1N | > 100 |

system: not listed separately; assay: Antiproliferative activity against HPASMC assessed as reduction in TGFbeta-induced cell proliferation measured after 48 hrs by CCK8 assay; assay type: functional, tissue-based; conditions: Homo sapiens, Pulmonary Artery Smooth Muscle Cells; procedure, shortened: as §2

| Structure (SMILES) | IC50 [µM] |
| --- | --- |
| Cc1ccc(COc2nc3c(cc2-c2nc(N)cc(N)n2)c(C)nn3-c2ccccc2)cc1 | 89.4 |
| Cc1nn(-c2ccccc2)c2nc(OCc3ccccc3F)c(-c3nc(N)c(N)c(N)n3)cc12 | 22.4 |
| Cc1nn(-c2ccccc2)c2nc(OCc3ccccc3F)c(-c3nc(N)c(N4CCCCC4)c(N)n3)cc12 | 53 |
| Cc1nn(-c2ccccc2)c2nc(OCc3cccc(F)c3)c(-c3nc(N)cc(N)n3)cc12 | 68.4 |
| Cc1nn(-c2ccccc2)c2nc(OCc3ccccc3F)c(-c3nc(N)c(N4CCOCC4)c(N)n3)cc12 | 25.2 |
| Cc1nn(-c2ccccc2)c2nc(OCc3ccc(F)cc3)c(-c3nc(N)cc(N)n3)cc12 | > 100 |
| Cc1nn(-c2ccccc2)c2nc(OCc3ccc(C(F)(F)F)cc3)c(-c3nc(N)cc(N)n3)cc12 | 20.4 |
| Cc1nn(-c2ccccc2)c2nc(OCc3ccccc3F)c(-c3nc(N)c4c(n3)[nH]c(=O)n4C)cc12 | 23.2 |
| Cc1nn(-c2ccccc2)c2nc(O)c(-c3nc(N)cc(N)n3)cc12 | 40.6 |
| CCCCOC(=O)Nc1c(N)nc(-c2cc3c(C)nn(-c4ccccc4)c3nc2OCc2ccccc2F)nc1N | 21.7 |
| Cc1nn(-c2ccccc2)c2c1cc(-c1nc(N)c(N3CCOCC3)c(N)n1)c(=O)n2Cc1ccccc1F | > 100 |

target: cGMP-specific 3',5'-cyclic phosphodiesterase (Homo sapiens) (UniProt O76074); conditions: dose 2.0 nM, time 15.0 min

| Structure (SMILES) | inhibition [%] |
| --- | --- |
| CCCc1nn(C)c2c(=O)[nH]c(-c3cc(S(=O)(=O)N4CCN(C)CC4)ccc3OCC)nc12 | 54.9 |
